Assay results published in ChEMBL document CHEMBL1136049, “Synthesis of syn- and anti-1-amino-3-[18F]fluoromethyl-cyclobutane-1-carboxylic acid (FMACBC), potential PET ligands for tumor detection” (J Med Chem, 2002).

How the values were obtained:
Rattus norvegicus [1] = species: Rattus norvegicus; test: Radioactivity distribution in liver of normal fischer rat after injection of syn-[18F]-FMACBC after 5 min.; assay type: ADME, organism-based; details: in vivo
Procedure, shortened: (§1)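 Male Fischer 344 rats (200–250 g), normal, fed ad libitum, given ~85 μCi of 18F tracer in 0.3 mL sterile water IV through a tail vein catheter. Anesthesia was ketamine:xylazine IM. Groups of four were killed at 5, 30, 60 and 120 min. Tissues were weighed and gamma-counted against dose standards, decay-corrected, and expressed as mean % injected dose per gram.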

Rattus norvegicus [2] = species: Rattus norvegicus; test: Radioactivity distribution in liver of tumor-bearing fischer rat after injection of syn-[18F]-FMACBC after 5 min; assay type: ADME, organism-based; details: in vivo
Procedure, shortened: (§2)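 Male Fischer 344 rats with intracranial 9L gliosarcoma (4 × 10^4 cells stereotaxically implanted; used 17–19 days after implantation). About 35 μCi tracer in 0.3 mL sterile water was given by tail vein to awake, restrained rats. Rats were killed at 5, 60 or 120 min. Tissues, tumor and contralateral brain were weighed and gamma counted, decay-corrected, and expressed as %ID/g; n = 3–5 per time point.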

Rattus norvegicus [3] = species: Rattus norvegicus; test: Radioactivity distribution in testis of normal fischer rat after injection of syn-[18F]-FMACBC after 5 min.; assay type: ADME, organism-based; details: in vivo
Procedure, shortened: (§3)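 Normal male Fischer 344 rats (200–250 g) were anesthetised with ketamine:xylazine i.m. and given about 85 μCi tracer in 0.3 mL sterile water via a tail vein catheter. Groups of four were killed at 5, 30, 60 and 120 min. Selected tissues were weighed and gamma counted with dose standards, decay-corrected, and expressed as mean %ID/g.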

Rattus norvegicus [4] = species: Rattus norvegicus; test: Radioactivity distribution in heart of normal fischer rat after injection of syn-[18F]-FMACBC after 60 min.; assay type: ADME, organism-based; details: in vivo, 1 h; procedure, shortened: as §1
Rattus norvegicus [5] = species: Rattus norvegicus; test: Radioactivity distribution in testis of normal fischer rat after injection of syn-[18F]-FMACBC after 30 min.; assay type: ADME, organism-based; details: in vivo, 0.5 h; procedure, shortened: as §3
Rattus norvegicus [6] = species: Rattus norvegicus; test: Radioactivity distribution in pancreas of normal fischer rat after injection of anti-[18F]FMACBC after 5 min.; assay type: ADME, organism-based; details: in vivo; procedure, shortened: as §3
Rattus norvegicus [7] = species: Rattus norvegicus; test: Radioactivity distribution in pancreas of tumor-bearing fischer rat after injection of syn-[18F]-FMACBC after 5 min; assay type: ADME, organism-based; details: in vivo; procedure, shortened: as §2
Rattus norvegicus [8] = species: Rattus norvegicus; test: Radioactivity distribution in spleen of normal fischer rat after injection of anti-[18F]FMACBC after 30 min.; assay type: ADME, organism-based; details: in vivo, 0.5 h; procedure, shortened: as §3
Rattus norvegicus [9] = species: Rattus norvegicus; test: Radioactivity distribution in heart of normal fischer rat after injection of syn-[18F]-FMACBC after 5 min.; assay type: ADME, organism-based; details: in vivo; procedure, shortened: as §1
Rattus norvegicus [10] = species: Rattus norvegicus; test: Radioactivity distribution in spleen of normal fischer rat after injection of anti-[18F]FMACBC after 120 min.; assay type: ADME, organism-based; details: in vivo, 2 h; procedure, shortened: as §3
Rattus norvegicus [11] = species: Rattus norvegicus; test: Radioactivity distribution in lungs of normal fischer rat after injection of syn-[18F]-FMACBC after 30 min.; assay type: ADME, organism-based, Lung; details: in vivo, 0.5 h; procedure, shortened: as §3
Rattus norvegicus [12] = species: Rattus norvegicus; test: Radioactivity distribution in testis of normal fischer rat after injection of syn-[18F]-FMACBC after 120 min.; assay type: ADME, organism-based; details: in vivo, 2 h; procedure, shortened: as §3
Rattus norvegicus [13] = species: Rattus norvegicus; test: Radioactivity distribution in pancreas of normal fischer rat after injection of syn-[18F]-FMACBC after 60 min.; assay type: ADME, organism-based; details: in vivo, 1 h; procedure, shortened: as §3
Rattus norvegicus [14] = species: Rattus norvegicus; test: Radioactivity distribution in pancreas of tumor-bearing fischer rat after injection of anti-[18F]FMACBC after 120 min; assay type: ADME, organism-based; details: in vivo, 2 h; procedure, shortened: as §2
Rattus norvegicus [15] = species: Rattus norvegicus; test: Radioactivity distribution in kidney of tumor-bearing fischer rat after injection of syn-[18F]-FMACBC after 120 min; assay type: ADME, organism-based; details: in vivo, 2 h
Procedure, shortened: (§4)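 Male Fischer 344 rats carrying intracranial rat 9L gliosarcoma, made by stereotaxic injection of 4 × 10^4 cells 17–19 days before. Awake restrained rats received ~35 μCi of 18F tracer in 0.3 mL sterile water IV by tail vein and were killed at 5, 60 or 120 min, n = 3–5. Tissues were weighed, gamma-counted, decay-corrected and expressed as % injected dose per gram.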

Rattus norvegicus [16] = species: Rattus norvegicus; test: Radioactivity distribution in blood of normal fischer rat after injection of anti-[18F]FMACBC after 120 min.; assay type: ADME, organism-based; details: in vivo, 2 h; procedure, shortened: as §1
Rattus norvegicus [17] = species: Rattus norvegicus; test: Radioactivity distribution in bone of tumor-bearing fischer rat after injection of syn-[18F]-FMACBC after 5 min; assay type: ADME, organism-based, Bone element; details: in vivo; procedure, shortened: as §4
Rattus norvegicus [18] = species: Rattus norvegicus; test: Radioactivity distribution in kidney of normal fischer rat after injection of syn-[18F]-FMACBC after 5 min.; assay type: ADME, organism-based; details: in vivo; procedure, shortened: as §1
Rattus norvegicus [19] = species: Rattus norvegicus; test: Radioactivity distribution in heart of tumor-bearing fischer rat after injection of anti-[18F]FMACBC after 120 min; assay type: ADME, organism-based; details: in vivo, 2 h; procedure, shortened: as §4
Rattus norvegicus [20] = species: Rattus norvegicus; test: Radioactivity distribution in testis of normal fischer rat after injection of syn-[18F]-FMACBC after 60 min.; assay type: ADME, organism-based; details: in vivo, 1 h; procedure, shortened: as §3
Rattus norvegicus [21] = species: Rattus norvegicus; test: Radioactivity distribution in spleen of normal fischer rat after injection of anti-[18F]FMACBC after 60 min.; assay type: ADME, organism-based; details: in vivo, 1 h; procedure, shortened: as §3
Rattus norvegicus [22] = species: Rattus norvegicus; test: Radioactivity distribution in spleen of normal fischer rat after injection of syn-[18F]-FMACBC after 60 min.; assay type: ADME, organism-based; details: in vivo, 1 h; procedure, shortened: as §3
Rattus norvegicus [23] = species: Rattus norvegicus; test: Radioactivity distribution in heart of tumor-bearing fischer rat after injection of anti-[18F]FMACBC after 5 min; assay type: ADME, organism-based; details: in vivo; procedure, shortened: as §4
Rattus norvegicus [24] = species: Rattus norvegicus; test: Radioactivity distribution in brain of tumor-bearing fischer rat after injection of anti-[18F]FMACBC after 5 min; assay type: ADME, organism-based; details: in vivo; procedure, shortened: as §4
Rattus norvegicus [25] = species: Rattus norvegicus; test: Radioactivity distribution in brain of normal fischer rat after injection of anti-[18F]FMACBC after 120 min.; assay type: ADME, organism-based; details: in vivo, 2 h; procedure, shortened: as §1
Rattus norvegicus [26] = species: Rattus norvegicus; test: Radioactivity distribution in tumor of tumor-bearing fischer rat after injection of anti-[18F]FMACBC after 5 min; assay type: ADME, organism-based; details: in vivo; procedure, shortened: as §2
Rattus norvegicus [27] = species: Rattus norvegicus; test: Radioactivity distribution in muscle of tumor-bearing fischer rat after injection of syn-[18F]-FMACBC after 60 min; assay type: ADME, organism-based, Muscle tissue; details: in vivo, 1 h; procedure, shortened: as §2
Rattus norvegicus [28] = species: Rattus norvegicus; test: Radioactivity distribution in pancreas of tumor-bearing fischer rat after injection of anti-[18F]FMACBC after 5 min; assay type: ADME, organism-based; details: in vivo; procedure, shortened: as §2
Rattus norvegicus [29] = species: Rattus norvegicus; test: Radioactivity distribution in testis of tumor-bearing fischer rat after injection of anti-[18F]FMACBC after 5 min; assay type: ADME, organism-based; details: in vivo; procedure, shortened: as §2
Rattus norvegicus [30] = species: Rattus norvegicus; test: Radioactivity distribution in testis of tumor-bearing fischer rat after injection of syn-[18F]-FMACBC after 5 min; assay type: ADME, organism-based; details: in vivo; procedure, shortened: as §2
Rattus norvegicus [31] = species: Rattus norvegicus; test: Radioactivity distribution in heart of normal fischer rat after injection of syn-[18F]-FMACBC after 120 min.; assay type: ADME, organism-based; details: in vivo, 2 h; procedure, shortened: as §1
Rattus norvegicus [32] = species: Rattus norvegicus; test: Radioactivity distribution in blood of tumor-bearing fischer rat after injection of anti-[18F]FMACBC after 5 min; assay type: ADME, organism-based; details: in vivo; procedure, shortened: as §4
Rattus norvegicus [33] = species: Rattus norvegicus; test: Radioactivity distribution in blood of normal fischer rat after injection of syn-[18F]-FMACBC after 5 min.; assay type: ADME, organism-based; details: in vivo; procedure, shortened: as §1
Rattus norvegicus [34] = species: Rattus norvegicus; test: Radioactivity distribution in brain of tumor-bearing fischer rat after injection of anti-[18F]FMACBC after 120 min; assay type: ADME, organism-based; details: in vivo, 2 h; procedure, shortened: as §4
Rattus norvegicus [35] = species: Rattus norvegicus; test: Radioactivity distribution in bone of tumor-bearing fischer rat after injection of anti-[18F]FMACBC after 120 min; assay type: ADME, organism-based, Bone element; details: in vivo, 2 h; procedure, shortened: as §4
Rattus norvegicus [36] = species: Rattus norvegicus; test: Radioactivity distribution in brain of normal fischer rat after injection of syn-[18F]-FMACBC after 120 min.; assay type: ADME, organism-based; details: in vivo, 2 h; procedure, shortened: as §1
Rattus norvegicus [37] = species: Rattus norvegicus; test: Radioactivity distribution in liver of normal fischer rat after injection of syn-[18F]-FMACBC after 120 min.; assay type: ADME, organism-based; details: in vivo, 2 h; procedure, shortened: as §1
Rattus norvegicus [38] = species: Rattus norvegicus; test: Radioactivity distribution in kidney of normal fischer rat after injection of syn-[18F]-FMACBC after 60 min.; assay type: ADME, organism-based; details: in vivo, 1 h; procedure, shortened: as §1
Rattus norvegicus [39] = species: Rattus norvegicus; test: Radioactivity distribution in kidney of tumor-bearing fischer rat after injection of syn-[18F]-FMACBC after 5 min; assay type: ADME, organism-based; details: in vivo; procedure, shortened: as §4
Rattus norvegicus [40] = species: Rattus norvegicus; test: Radioactivity distribution in kidney of normal fischer rat after injection of syn-[18F]-FMACBC after 120 min.; assay type: ADME, organism-based; details: in vivo, 2 h; procedure, shortened: as §1
Rattus norvegicus [41] = species: Rattus norvegicus; test: Radioactivity distribution in liver of tumor-bearing fischer rat after injection of syn-[18F]-FMACBC after 60 min; assay type: ADME, organism-based; details: in vivo, 1 h; procedure, shortened: as §2

Compound: N[C@]1(C(=O)O)C[C@@H](CF)C1
- ID/g (Rattus norvegicus [1]): 0.66%
- ID/g (Rattus norvegicus [2]): 0.64%
- ID/g (Rattus norvegicus [3]): 0.32%
- ID/g (Rattus norvegicus [4]): 0.64%
- ID/g (Rattus norvegicus [5]): 0.29%
- ID/g (Rattus norvegicus [6]): 2.56%
- ID/g (Rattus norvegicus [7]): 3.19%
- ID/g (Rattus norvegicus [8]): 0.63%
- ID/g (Rattus norvegicus [9]): 0.63%
- ID/g (Rattus norvegicus [10]): 0.47%
- ID/g (Rattus norvegicus [11]): 0.46%
- ID/g (Rattus norvegicus [12]): 0.22%
- ID/g (Rattus norvegicus [13]): 3.13%
- ID/g (Rattus norvegicus [14]): 2.17%
- ID/g (Rattus norvegicus [15]): 0.34%
- ID/g (Rattus norvegicus [16]): 0.31%
- ID/g (Rattus norvegicus [17]): 0.26%
- ID/g (Rattus norvegicus [18]): 0.57%
- ID/g (Rattus norvegicus [19]): 0.52%
- ID/g (Rattus norvegicus [20]): 0.23%
- ID/g (Rattus norvegicus [21]): 0.48%
- ID/g (Rattus norvegicus [22]): 0.54%
- ID/g (Rattus norvegicus [23]): 0.58%
- ID/g (Rattus norvegicus [24]): 0.17%
- ID/g (Rattus norvegicus [25]): 0.25%
- ID/g (Rattus norvegicus [26]): 1.28%
- ID/g (Rattus norvegicus [27]): 0.54%
- ID/g (Rattus norvegicus [28]): 3.26%
- ID/g (Rattus norvegicus [29]): 0.23%
- ID/g (Rattus norvegicus [30]): 0.19%
- ID/g (Rattus norvegicus [31]): 0.6%
- ID/g (Rattus norvegicus [32]): 0.51%
- ID/g (Rattus norvegicus [33]): 0.53%
- ID/g (Rattus norvegicus [34]): 0.28%
- ID/g (Rattus norvegicus [35]): 0.19%
- ID/g (Rattus norvegicus [36]): 0.21%
- ID/g (Rattus norvegicus [37]): 0.52%
- ID/g (Rattus norvegicus [38]): 0.45%
- ID/g (Rattus norvegicus [39]): 0.59%
- ID/g (Rattus norvegicus [40]): 0.46%
- ID/g (Rattus norvegicus [41]): 0.33%
